Most compounds without a hit are left out; they make up all but 3.1% or so of the library.
PRMT1 inh = inhibitors of human PRMT1. Q99873. recombinant PRMT1, activity-based probe fluorescence polarization. inhibition, % at 2.79 µM. 370,000 tested, 1.3% active;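 active = inhibition above about 21% made by adding two undisclosed values, limit read from the data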
RBBP9 inhibitor = inhibitors of human serine hydrolase RBBP9. 220,000 tested, 0.2% active. inhibition, % at 7.94 µM. recombinant RBBP9, FP-Rh probe fluorescence polarization. AID 1515;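 active = inhibition above the campaign mean of all tested compounds plus 3 SD, cut at about 14% in these data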
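System: RBBP9 protein | Quantity: 2.5 µM RBBP9 dispensing solution, before mixing | Reagent: FP-Rh probe, 375 nM dispensing solution | Timing: Enzyme-compound preincubation 30 min, then probe labeling 45 min, 25 °C | Measured by: Fluorescence polarization | Read-out: % inhibition | Replication: One well per compound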
ABHD5 PLIN5 PPI = blocks binding of human ABHD5 to perilipin-5 | Q00G26+Q8WTS1 | 360,000 tested, 0.78% active | inhibition, % at 4 µM | Split G. princeps luciferase complementation, luminescence, 4 h;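 active = inhibition above the mean inhibition across every tested compound plus 3 SD, cut at about 22% in these data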
UHRF1 MBD2 ctr = UHRF1 methyl-DNA binding inhibition. Q96T88. UHRF1 binding to methylated oligo, TR-FRET. inhibition, % at 4.4 µM. 370,000 tested, 0.75% active. AID 687016; in the data active = inhibition above about 21%;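 also: UHRF1 SRA domain binding a hemimethylated CpG hairpin DNA probe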
Target sequence (Q96T88 whole entry, looked up, the tested form may be a part): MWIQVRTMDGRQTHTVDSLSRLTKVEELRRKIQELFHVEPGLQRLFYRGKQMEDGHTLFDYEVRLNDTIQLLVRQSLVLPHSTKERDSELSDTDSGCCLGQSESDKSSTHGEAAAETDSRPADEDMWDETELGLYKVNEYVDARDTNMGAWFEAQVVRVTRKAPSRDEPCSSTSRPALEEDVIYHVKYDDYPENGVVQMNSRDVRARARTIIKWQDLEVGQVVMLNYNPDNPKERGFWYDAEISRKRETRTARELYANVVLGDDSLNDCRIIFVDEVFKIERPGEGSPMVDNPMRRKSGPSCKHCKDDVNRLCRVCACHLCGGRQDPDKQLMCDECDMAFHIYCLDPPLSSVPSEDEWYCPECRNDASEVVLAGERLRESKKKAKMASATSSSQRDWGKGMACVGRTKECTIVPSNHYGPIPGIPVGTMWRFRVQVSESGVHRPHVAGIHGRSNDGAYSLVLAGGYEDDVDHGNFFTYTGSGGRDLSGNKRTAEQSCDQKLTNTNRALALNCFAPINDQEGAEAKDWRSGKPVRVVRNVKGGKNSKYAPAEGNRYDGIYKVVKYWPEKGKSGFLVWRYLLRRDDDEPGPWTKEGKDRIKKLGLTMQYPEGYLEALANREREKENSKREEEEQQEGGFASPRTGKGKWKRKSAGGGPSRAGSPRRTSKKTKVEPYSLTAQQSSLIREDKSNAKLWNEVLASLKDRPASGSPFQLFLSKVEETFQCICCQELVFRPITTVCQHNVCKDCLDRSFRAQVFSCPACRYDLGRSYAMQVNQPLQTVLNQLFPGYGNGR
LEDGF integ inh = blocks HIV-1 LEDGF/p75-dependent DNA integration; inhibition, % at 3.7 µM; 370,000 tested, 0.64% active; TR-FRET IN-LEDGF/p75 DNA integration, Eu/Cy5;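 active = inhibition above the screen-wide mean plus 3 SD, cut at about 13% in these data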;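 also: signal is the Cy5 over europium emission ratio at 671 and 618 nm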
MBD2 inh = MBD2-methylated oligo binding inhibition. TR-FRET, MBD2 binding to methylated oligonucleotide. Q9UBB5. 370,000 tested, 0.31% active. AID 686964. inhibition, % at 4.4 µM; in the data active = inhibition above about 13%
PRMT1 inh conf = PRMT1 (human) inhibition, FP confirmation; AID 687036; 3,300 tested, 42% active; inhibition, % at 2.79 µM; recombinant His-PRMT1, activity-based probe fluorescence polarization; shares compounds with PRMT1 inh;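 active = mean inhibition across replicates above the hit cutoff derived for the earlier primary screen, cut at about 22% in these data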
Of the large screens only hits and unclear results are named; the others gave an inactive call (follow-up assays come after a bar, where shown).

COC(=O)[C@]12C[C@H](CC(=O)N3CCN(C(=O)c4ccco4)CC3)C(=O)N(CCC3=CCCCC3)C1=C[C@H](COCc1ccccc1)O[C@@H]2C	none (no result: RBBP9 inhibitor, ABHD5 PLIN5 PPI)
CN(C)c1ccc(C2NCCS2)cc1 (stereo not drawn)	PRMT1 inh 35 | PRMT1 inh conf 34
O=C1CC(N2CCOCC2)C(=O)N1c1cccc(Cl)c1 (stereo not drawn)	none
CCOC(=O)N1C(=O)C[C@](Sc2ccc(OC)cc2)(C(=O)N2CCN(c3ncccn3)CC2)[C@H]1c1ccc(OC)cc1	PRMT1 inh 41 (no result: RBBP9 inhibitor, ABHD5 PLIN5 PPI) | PRMT1 inh conf 33
CCc1c(C(C)S(=O)(=O)c2ccc(C)cc2)[nH]c(=O)n1-c1ccc(C)cc1 (stereo not drawn)	PRMT1 inh 34 | PRMT1 inh conf inactive
O=C(CSC1=NCCN1)NC(c1ccccc1)c1ccccc1	PRMT1 inh 41 | PRMT1 inh conf 26
COc1cc2c(cc1OC)C(C(N)=O)NCC2 (stereo not drawn)	none (no result: RBBP9 inhibitor)
C[C@@H](NC(=O)c1ccc(C#Cc2cccc(F)c2)cn1)C(C)(C)O	none (no result: RBBP9 inhibitor, ABHD5 PLIN5 PPI)
Cc1ccccc1CS(=O)(=O)Cc1ccc(C(=O)Nc2ccc(F)cc2)o1	none (no result: RBBP9 inhibitor, ABHD5 PLIN5 PPI)
Cc1cccc(-c2cccc3c4c([nH]c23)[C@@H]2C[C@H](N(C)C(=O)Nc3ccccc3)[C@H]([C@H](C)O)CN2CC4)c1	none (no result: RBBP9 inhibitor, ABHD5 PLIN5 PPI)
COc1ccc2cc3c(N)c(C(=O)N4CCCC4)sc3nc2c1	PRMT1 inh 41 (no result: ABHD5 PLIN5 PPI) | PRMT1 inh conf inactive
Cc1ccc(CS(=O)(=O)Cc2ccc(C(=O)NCc3ccccn3)o2)cc1	PRMT1 inh 33.7 | PRMT1 inh conf inactive
S=C(N/N=C/c1ccco1)NC1CC2CCC1C2 (stereo not drawn)	PRMT1 inh 26.7 (no result: RBBP9 inhibitor) | PRMT1 inh conf inactive
COc1ccc(/C=N/Nc2ncnc(Cl)c2N)cc1OC	none
Cc1c(-c2ccccc2)nc2ccccc2c1C(=O)O	none (no result: PRMT1 inh, UHRF1 MBD2 ctr, LEDGF integ inh, MBD2 inh)
CC[C@]12c3[nH]c4cc(-c5ccco5)ccc4c3CCN1C(=O)[C@@H](CC(=O)NC/C=C(\C)CCC=C(C)C)C[C@@H]2C(=O)N1CCN(C(=O)c2ccco2)CC1	none (no result: PRMT1 inh, RBBP9 inhibitor, UHRF1 MBD2 ctr, LEDGF integ inh, MBD2 inh)
COc1ccc(OC)c(C2Nc3c(Cl)ccc(C(=O)O)c3C3C=CCC32)c1 (stereo not drawn)	PRMT1 inh 46 | PRMT1 inh conf 28
C=CCN1C(=O)[C@@H](CC(=O)NCc2cccc3ccccc23)[C@]2(C(=O)OC)CCCCC=C12	none (no result: RBBP9 inhibitor, ABHD5 PLIN5 PPI)
CCCc1cc(=O)[nH]c(SCC(=O)Nc2ccc(N3CCCCC3)cc2)n1	PRMT1 inh 49 (no result: RBBP9 inhibitor) | PRMT1 inh conf inactive
CN1[C@@H](Cc2ccccc2)COc2cc(N3CCCC3)ccc2S1(=O)=O	none (no result: RBBP9 inhibitor, ABHD5 PLIN5 PPI)
COc1ccc(C(=S)N2CCCCCC2)cc1	PRMT1 inh 26 | PRMT1 inh conf inactive
COc1ccc(-c2cc(-c3nnc(SCC(=O)N4CCOCC4)n3N)[nH]n2)cc1	none (no result: RBBP9 inhibitor, ABHD5 PLIN5 PPI)
CCCOc1ccc(N2C(=O)CC(N3CCC(C(=O)OCC)CC3)C2=O)cc1 (stereo not drawn)	PRMT1 inh 56 | PRMT1 inh conf inactive
COc1ccc(NC(=O)c2sc3nc(-c4cccnc4)ccc3c2N)cc1	none
COc1ccccc1OC(=O)CCN1c2ccccc2Sc2ccccc21	none
C/C(CCc1oc2ccc(Cl)cc2c1-c1ccc(C)o1)=N\O	PRMT1 inh 33 | PRMT1 inh conf inactive
COc1ccc(-n2c(SCc3nc4ccccc4[nH]3)nc3ccccc3c2=O)cc1	none (no result: RBBP9 inhibitor, ABHD5 PLIN5 PPI)
C=CCn1c(CSc2ccccc2[N+](=O)[O-])n[nH]c1=S	PRMT1 inh 25 (no result: RBBP9 inhibitor) | PRMT1 inh conf inactive
CCCCCCCCN1C(=O)[C@@H](CC(=O)N2CCN(C(=O)OCC)CC2)C[C@@]2(C(=O)OC)C1=C[C@H](COCc1ccccc1)O[C@@H]2C	none (no result: RBBP9 inhibitor, ABHD5 PLIN5 PPI)
COc1ccc(C(=O)NC(=S)SCC(=O)O)cc1	none
CCCCNC(=S)N(CCO)Cc1cc2cc3c(cc2[nH]c1=O)OCCO3	PRMT1 inh 44 (no result: RBBP9 inhibitor) | PRMT1 inh conf inactive
O=C(Cc1cn(Cc2ccccc2)c2ccccc12)Nc1ccc(Nc2cccnc2)c(Br)c1	none (no result: RBBP9 inhibitor, ABHD5 PLIN5 PPI)
CCN(C[C@H]1[C@@H](c2ccc(C3=CCCC3)cc2)[C@H](CO)N1c1nc(C)c(C)s1)S(=O)(=O)c1ccccc1[N+](=O)[O-]	none (no result: RBBP9 inhibitor, ABHD5 PLIN5 PPI)
